Nine compounds from ChEMBL document CHEMBL1165971, “Structures and antimicrobial activities of pyridoacridine alkaloids isolated from different chromotypes of the ascidian Cystodytes dellechiajei” (2010) can be followed below.

Converted amounts (≈) assume the structure as drawn.

By MIC is commonly meant the lowest concentration found to suppress growth. Low readings indicate inhibition by little substance, high ones a need for much substance.

One assay relates to Escherichia coli. Briefly: Antibacterial activity against Escherichia coli after 24 hrs by liquid growth inhibition assay. Type of assay: functional. The procedure, abridged: (§1)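 Liquid growth inhibition (NCCLS-based broth method). Compounds dissolved in DMSO and liquid medium, incubated with bacteria at 2 × 10^8 cells/mL in PB medium (Bacto-tryptone 1%, NaCl 0.5%, pH 7.5), 35 °C, 24 h, constant agitation. Triplicate wells. Growth read as absorbance at 620 nm; MIC taken as lowest concentration inhibiting growth.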

Another assay deals with Micrococcus luteus. Briefly: Antibacterial activity against Micrococcus luteus after 24 hrs by liquid growth inhibition assay. Type of assay: functional. The procedure, abridged: as §1

For the compound `N=C1C2=C(NCCC2=O)c2nccc3c2c1nc1ccc(O)cc13` [CYSTODIMINE B], the MIC was found to be 2.6 µM (≈ 0.822 µg/mL) against Escherichia coli and 10.5 µM (≈ 3.32 µg/mL) with Micrococcus luteus.
With GENTAMICIN, the MIC amounted to 0.08 µM with Escherichia coli and 0.02 µM with Micrococcus luteus.
As to `CC(=O)NCCc1c2c(c3nccc4c3c1Nc1ccccc1-4)NC(=O)CS2` [SHERMILAMINE B], the MIC is 2 µM (≈ 0.781 µg/mL) with Escherichia coli and 8 µM (≈ 3.12 µg/mL) with Micrococcus luteus.
The like results for `NCCc1c2c3c(ccnc3c3ncsc13)-c1ccccc1N2` were, in that order, 2.5 µM (≈ 0.796 µg/mL) and 2.5 µM (≈ 0.796 µg/mL).
`O=C1c2cccnc2-c2nccc3c2c1nc1ccccc13` [ASCIDIDEMIN]: the MIC with Escherichia coli is 0.2 µM (≈ 0.0567 µg/mL); in the assay on Micrococcus luteus, 0.3 µM (≈ 0.085 µg/mL).
The like results for `O=C1c2c(O)ccnc2-c2nccc3c2c1nc1ccccc13` were, in that order, 2.6 µM (≈ 0.778 µg/mL) and 10.5 µM (≈ 3.14 µg/mL).
The like results for `NCCc1c2c(c3nccc4c3c1Nc1ccccc1-4)NC(=O)CS2` were, in that order, 1.1 µM (≈ 0.383 µg/mL) and 4.5 µM (≈ 1.57 µg/mL).
The like results for `N=C1C2=C(NCCC2=O)c2nccc3c2c1nc1ccccc13` [CYSTODIMINE A] were, in that order, 1.2 µM (≈ 0.36 µg/mL) and 2.4 µM (≈ 0.721 µg/mL).
As for `CC(=O)NCCc1c2c3c(ccnc3c3ncsc13)-c1ccccc1N2` [KUANONIAMINE D], the MIC in the assay on Escherichia coli was found to be 2.2 µM (≈ 0.793 µg/mL); with Micrococcus luteus, 17.4 µM (≈ 6.27 µg/mL).
